From PubChem BioAssay AID651869 (Broad Institute, 2012)

Tested on: T. cruzi CAI/72 in BESM cells, trypomastigote emergence, microscopy
Assay: cidal versus static activity on T. cruzi, late-stage follow-up, mechanism study for T. cruzi inhibitor project, imaging, CAI/72 strain, BESM host cells, 29-day treatment, set 2 (AID 651869)
Conditions: hits give high values
How it was run: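 Measure: trypomastigote emergence timing as cidal versus static measure; assay system: bovine embryo skeletal muscle (BESM) cells infected with Trypanosoma cruzi CAI/72; timing: 24 h post-infection wash, alternate-day dosing 29 days, 20-day washout; measured by: daily light-microscopy scoring of trypomastigote emergence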

SMILES | cidality slope score
C[C@H]1CN([C@@H](C)CO)C(=O)c2cccc(NC(=O)c3ccncc3)c2O[C@H]1CN(C)Cc1ccc(Oc2ccccc2)cc1 | 1100
C[C@H](CO)N1C[C@H](C)[C@H](CN(C)Cc2ccc(Oc3ccccc3)cc2)Oc2c(NC(=O)c3ccncc3)cccc2C1=O | 85
C[C@@H]1CN([C@H](C)CO)C(=O)c2cccc(NC(=O)c3ccncc3)c2O[C@H]1CN(C)Cc1ccc(Oc2ccccc2)cc1 | 1100
CC(C)N1C[C@@H](C)[C@H](CN(C)Cc2cccc(Oc3ccccc3)c2)Oc2c(NC(=O)c3ccncc3)cccc2C1=O | 1100
C[C@@H]1CN([C@@H](C)CO)C(=O)c2cccc(NC(=O)c3ccncc3)c2O[C@H]1CN(C)Cc1cccc(Cl)c1 | 75
O=C(Cn1ccnc1[N+](=O)[O-])NCc1ccccc1 | 12
C[C@@H]1CN([C@@H](C)CO)C(=O)c2cccc(NC(=O)c3ccncc3)c2O[C@H]1CN(C)Cc1ccc(Oc2ccccc2)cc1 | 1100
C[C@@H]1CN([C@H](C)CO)C(=O)c2cccc(NC(=O)c3ccncc3)c2O[C@H]1CN(C)Cc1ccccc1 | 85
C[C@H]1CN([C@@H](C)CO)C(=O)c2cccc(NC(=O)c3ccncc3)c2O[C@@H]1CN(C)Cc1ccc(Oc2ccccc2)cc1 | 1100
C[C@@H]1CN([C@@H](C)CO)C(=O)c2cccc(NC(=O)c3ccncc3)c2O[C@H]1CN(C)Cc1ccc(Cl)cc1 | 7.6
